Published values of several laboratories.
Each line is one published result; the experiments were not run side by side.
Target: Serine/threonine-protein kinase Nek1 (NEK1, Homo sapiens, UniProt Q96PY6)
Residues used in one study (Q96PY6 1-1258): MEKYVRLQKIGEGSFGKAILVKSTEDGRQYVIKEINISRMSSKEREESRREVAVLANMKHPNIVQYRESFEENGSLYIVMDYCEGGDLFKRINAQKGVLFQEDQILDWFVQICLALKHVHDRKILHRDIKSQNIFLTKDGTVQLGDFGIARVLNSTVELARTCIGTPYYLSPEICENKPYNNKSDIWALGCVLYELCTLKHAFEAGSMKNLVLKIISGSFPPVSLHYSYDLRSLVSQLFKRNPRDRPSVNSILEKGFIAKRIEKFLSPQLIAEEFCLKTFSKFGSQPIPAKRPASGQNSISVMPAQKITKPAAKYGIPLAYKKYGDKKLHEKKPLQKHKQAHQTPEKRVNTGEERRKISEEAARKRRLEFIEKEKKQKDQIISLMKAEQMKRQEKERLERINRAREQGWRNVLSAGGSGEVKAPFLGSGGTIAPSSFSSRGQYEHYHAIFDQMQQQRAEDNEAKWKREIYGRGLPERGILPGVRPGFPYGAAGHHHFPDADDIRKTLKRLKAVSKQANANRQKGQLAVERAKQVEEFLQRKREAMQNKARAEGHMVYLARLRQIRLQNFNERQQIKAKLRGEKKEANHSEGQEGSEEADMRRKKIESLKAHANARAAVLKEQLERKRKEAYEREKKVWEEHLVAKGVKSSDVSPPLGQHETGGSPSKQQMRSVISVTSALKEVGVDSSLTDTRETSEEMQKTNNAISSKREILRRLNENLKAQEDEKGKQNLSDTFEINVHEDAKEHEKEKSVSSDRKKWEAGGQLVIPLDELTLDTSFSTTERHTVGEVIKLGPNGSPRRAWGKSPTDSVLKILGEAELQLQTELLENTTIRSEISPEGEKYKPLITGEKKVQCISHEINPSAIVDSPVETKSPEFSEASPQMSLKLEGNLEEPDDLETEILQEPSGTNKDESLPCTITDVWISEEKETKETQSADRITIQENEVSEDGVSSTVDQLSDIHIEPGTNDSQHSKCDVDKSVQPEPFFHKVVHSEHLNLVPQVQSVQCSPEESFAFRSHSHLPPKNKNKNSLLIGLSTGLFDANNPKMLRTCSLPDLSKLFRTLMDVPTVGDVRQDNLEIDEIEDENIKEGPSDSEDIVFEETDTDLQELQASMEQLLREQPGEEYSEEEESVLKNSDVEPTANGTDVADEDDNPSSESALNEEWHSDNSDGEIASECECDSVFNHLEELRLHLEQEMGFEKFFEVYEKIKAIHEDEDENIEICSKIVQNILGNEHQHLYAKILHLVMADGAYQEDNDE

Cn1cncc1[C@](O)(COc1ccc(C#N)cc1-c1ccc(OC(F)(F)F)cc1)c1ccc(C#N)cc1
remaining binding (cell-free assay; competition with immobilised ligand; 1 µM): 80%

COc1ncccc1-c1cnn2ccc(N3CCN(C(=O)OC(C)C)CC3)nc12
remaining binding (binding; competition with immobilised ligand; 1 µM): 100%

Nc1ncc(-c2nc(N3CCOCC3)nc(N3CCOCC3)n2)c(C(F)F)n1
remaining binding (binding; competition with immobilised ligand; 10 µM): 99%

COc1cc(Nc2ncc(F)c(Nc3ccc4c(n3)NC(=O)C(C)(C)O4)n2)cc(OC)c1OC
inhibition (binding; competition with immobilised ligand; 10 µM): 96%

Cn1cc(-c2cccc(N3CCc4c(sc5c4CC(C)(C)C5)C3=O)c2CO)cc(Nc2ccncn2)c1=O
inhibition (enzyme activity; inhibitor; 1 µM): 5%

CC(C)(C)c1cc(C=C(C#N)C#N)cc(Br)c1O
remaining activity (enzyme activity; inhibitor; 0.5 µM): 97.7%

CCN1CCN(Cc2ccc(NC(=O)c3ccc(C)c(/C=C/c4cnc5[nH]ccc5c4OC)c3)cc2C(F)(F)F)CC1
inhibition (target engagement in cells; inhibitor; chemoproteomics; A-375; 50 nM): -17%

Cc1nn(C)cc1-c1nc2c(N3CCN(Cc4ccc(Cl)cc4)CC3)c(Cl)cnc2[nH]1
remaining binding (binding; competition with immobilised ligand; 1 µM): 82%

Cn1cc(-c2cc(F)cc(N3CCn4c(cc5c4CCCC5)C3=O)c2CO)cc(Nc2ccc(N3CCN(C4COC4)CC3)cn2)c1=O
inhibition (enzyme activity; inhibitor; 0.1 µM): -3%

O=c1[nH]c2ccccc2n1C1CCN(Cc2ccc(-c3[nH]c4cc5ncnc5cc4nc3-c3ccccc3)cc2)CC1
remaining signal (cell-free assay; 0.5 µM): 101%

O=C(NCc1ncc(C(F)(F)F)cc1Cl)c1ccc2c(c1)C1(CCS(=O)(=O)CC1)[C@@H](C1CC1)N2S(=O)(=O)c1ccc(F)cc1
remaining binding (cell-free assay; competition with immobilised ligand; 1 µM): 96%

COCc1c(-c2cc3cc(C)cc(OC)c3s2)c2c(N)ncnn2c1CN1CCNC(=O)C1
inhibition (cell-free assay; competition with immobilised ligand; 1 µM): 78%
